Among the data in ChEMBL document CHEMBL1811838, “Antimalarial activity of natural and synthetic prodiginines” (J Med Chem, 2011) are IC50 values, retold here.

One data set concerns Plasmodium falciparum. Briefly: Antimalarial activity Plasmodium falciparum D6 after 72 hrs by SYBR Green I based fluorescence assay. As to conditions: D6, 72 h. It counts as functional, organism-based. The method, boiled down:
(§1)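 P. falciparum (D6 pansensitive; Dd2 MDR) cultured under standard conditions and grown 72 h with varying compound concentrations, chloroquine positive control or no drug, each condition in quadruplicate. Growth measured by SYBR Green I fluorescence with minor modifications; IC50 = concentration inhibiting growth by 50%.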
For `COC1=CC(c2ccc[nH]2)=N/C1=C\c1[nH]c(Cc2ccc(Cl)cc2)cc1CCC1CCCCC1`, the IC50 turned out to be 0.0039 µM.

`CCCCCCCCCCCC1=N/C(=C\c2[nH]c(-c3cc4ccccc4[nH]3)cc2OC)C=C1`: the IC50 amounted to 4.06 µM.

The compound `CCCCCCCCc1cc(CCCCCCCC)c(/C=C2\N=C(c3ccc[nH]3)C=C2OC)[nH]1` gave an IC50 of 0.092 µM.

As to `COC1=CC(c2ccc[nH]2)=N/C1=C\c1[nH]ccc1Cc1ccc(OC)cc1`, the IC50 stood at 0.17 µM.

Turning to `COC1=CC(c2ccc[nH]2)=N/C1=C\c1[nH]c(Cc2c(F)cccc2F)cc1Cc1c(F)cccc1F`, the half-inhibitory concentration (IC50) is 0.0147 µM.

The compound `COC1=CC(c2ccc[nH]2)=N/C1=C\c1[nH]c(Cc2cccc(F)c2)cc1Cc1cccc(F)c1` gave an IC50 of 0.0051 µM.

Compound `CCCCC1CCCCCCc2cc1c(/C=C1\N=C(c3ccc[nH]3)C=C1OC)[nH]2` (centres undefined) [STREPTORUBIN B] registered a half-maximal inhibitory concentration (IC50) of 0.0078 µM.

On to `CCCCCCCCc1cc(CCCCCC)[nH]c1/C=C1\N=C(c2ccc[nH]2)C=C1OC`, for which half-maximal inhibition (IC50) was put at 0.0049 µM.

The compound `CCCCCCCCCCCC1=N/C(=C\c2[nH]c(-c3ccc[nH]3)cc2OC)C=C1` [UNDECYLPRODIGININE] came in with an IC50 of 0.0077 µM.

`CCCCCCCCCCc1cc[nH]c1/C=C1\N=C(c2ccc[nH]2)C=C1OC`: the midpoint of inhibition, the IC50, lay at 0.008 µM.

The compound `COC1=CC(c2cc3ccccc3[nH]2)=N/C1=C\c1[nH]c(C)cc1C` [OBATOCLAX] came in with a half-inhibitory concentration (IC50) of 4.25 µM.

Regarding `COC1=CC(c2ccc[nH]2)=N/C1=C\c1[nH]ccc1Cc1ccc(Br)cc1`, 0.09 µM corresponded to half-maximal inhibition (IC50).

For the compound `CCCCCCc1cc(CCCCCC)c(/C=C2\N=C(c3ccc[nH]3)C=C2OC)[nH]1`, it took 0.0017 µM to reach half-maximal inhibition (IC50).

For `COC1=CC(c2ccccc2)=N/C1=C\c1[nH]c(C)cc1C`, the IC50 was 19.4 µM.

The compound `COC1=CC(c2ccc[nH]2)=N/C1=C\c1[nH]ccc1Cc1ccc2ccccc2c1` returned an IC50 of 0.056 µM.

As for `COC1=CC(c2ccc[nH]2)=N/C1=C\c1ccc(CCCCCCCCCCCN)[nH]1`, the half-maximal inhibitory concentration (IC50) worked out at 1.7 µM.

For `COC(=O)CCCc1cc[nH]c1/C=C1\N=C(c2ccc[nH]2)C=C1OC`, half-maximal inhibition (IC50) was put at 4.5 µM.

Consider `CCCCCC1=C/C(=C/c2[nH]c(-c3ccc[nH]3)cc2OC)N=C1C` [PRODIGIOSIN], for which the IC50 is 0.008 µM.

`CCCc1ccc(/C=C2\N=C(c3ccc[nH]3)C=C2OC)[nH]1`: the IC50 came out at 2.3 µM.

The test system of a further data set is Plasmodium falciparum. Briefly: Antimalarial activity multidrug-resistant Plasmodium falciparum Dd2 after 72 hrs by SYBR Green I based fluorescence assay. It counts as functional, organism-based. As to conditions: Dd2, 72 h. The method, boiled down: as §1
Take `COC1=CC(c2ccc[nH]2)=N/C1=C\c1[nH]c(Cc2ccc(Cl)cc2)cc1CCC1CCCCC1`: the IC50 came out at 0.0029 µM.

For `CCCCCCCCCCCC1=N/C(=C\c2[nH]c(-c3cc4ccccc4[nH]3)cc2OC)C=C1`, the concentration for half-maximal inhibition (IC50) was found to be 6.15 µM.

`CCCCCCCCc1cc(CCCCCCCC)c(/C=C2\N=C(c3ccc[nH]3)C=C2OC)[nH]1`: the half-inhibitory concentration (IC50) came to 0.129 µM.

In turn, `COC1=CC(c2ccc[nH]2)=N/C1=C\c1[nH]ccc1Cc1ccc(OC)cc1` came in with an IC50 of 0.156 µM.

`COC1=CC(c2ccc[nH]2)=N/C1=C\c1[nH]c(Cc2c(F)cccc2F)cc1Cc1c(F)cccc1F` displayed an IC50 of 0.0183 µM.

In the case of `COC1=CC(c2ccc[nH]2)=N/C1=C\c1[nH]c(Cc2cccc(F)c2)cc1Cc1cccc(F)c1`, the IC50 was found to be 0.0067 µM.

Compound `CCCCCCc1cc(Cc2ccc(Br)cc2)c(/C=C2\N=C(c3ccc[nH]3)C=C2OC)[nH]1` displayed an IC50 of 0.0028 µM.

`CCCCCCCCc1cc(CCCCCC)[nH]c1/C=C1\N=C(c2ccc[nH]2)C=C1OC` yielded an IC50 of 0.002 µM.

As to `CCCCCCCCCCc1cc[nH]c1/C=C1\N=C(c2ccc[nH]2)C=C1OC`, the IC50 was 0.01 µM.

For `COC1=CC(c2cc3ccccc3[nH]2)=N/C1=C\c1[nH]c(C)cc1C` [OBATOCLAX], the midpoint of inhibition, the IC50, lay at 4.95 µM.

In the case of `COC1=CC(c2ccc[nH]2)=N/C1=C\c1[nH]ccc1Cc1ccc(Br)cc1`, the IC50 is 0.108 µM.

The compound `CCCCCCc1cc(CCCCCC)c(/C=C2\N=C(c3ccc[nH]3)C=C2OC)[nH]1` gave an IC50 of 0.0011 µM.

In turn, `COC1=CC(c2ccccc2)=N/C1=C\c1[nH]c(C)cc1C` showed an IC50 of 13.6 µM.

Regarding `COC1=CC(c2ccc[nH]2)=N/C1=C\c1[nH]ccc1Cc1ccccc1`, the IC50 is 0.086 µM.

On to `CCc1cc(Cc2ccc(Cl)cc2)c(/C=C2\N=C(c3ccc[nH]3)C=C2OC)[nH]1`, for which the midpoint of inhibition, the IC50, lay at 0.0062 µM.

In turn, `CCCCCCc1cc(Cc2ccc(F)cc2)c(/C=C2\N=C(c3ccc[nH]3)C=C2OC)[nH]1` displayed a half-inhibitory concentration (IC50) of 0.0009 µM.

As for `COC1=CC(c2ccc[nH]2)=N/C1=C\c1[nH]c(Cc2ccc(F)cc2)cc1Cc1ccc(Cl)cc1`, inhibition was half-maximal at 0.0061 µM (IC50).

Test system in another data set: not listed separately
Briefly: Toxicity in C57BL/6J mouse splenic lymphocytes after 72 hrs by Alamar blue Assay. Particulars: splenic lymphocyte. It counts as cell-based. The method, boiled down:
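Splenic lymphocytes from C57BL/6J mice washed, then stimulated with 1 μg/mL concanavalin A in RPMI/10% FBS with 50 μM β-mercaptoethanol. Seeded at 2 × 10^5 cells/well with serially diluted compound for 72 h at 37 °C, 5% CO2. Resazurin added (final 10 μM) for another 24 h; fluorescence read at ex 560/em 590 nm.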
Take `COC1=CC(c2ccc[nH]2)=N/C1=C\c1[nH]c(Cc2ccc(Cl)cc2)cc1CCC1CCCCC1`: the IC50 worked out at 1.01 µM.

`CCCCCCCCCCCC1=N/C(=C\c2[nH]c(-c3cc4ccccc4[nH]3)cc2OC)C=C1` showed an IC50 of 3.41 µM.

`CCCCCCCCc1cc(CCCCCCCC)c(/C=C2\N=C(c3ccc[nH]3)C=C2OC)[nH]1` gave an IC50 of 31.2 µM.

Consider `COC1=CC(c2ccc[nH]2)=N/C1=C\c1[nH]ccc1Cc1ccc(OC)cc1`, for which the 50% inhibitory concentration (IC50) was under 0.125 µM.

For `COC1=CC(c2ccc[nH]2)=N/C1=C\c1[nH]c(Cc2c(F)cccc2F)cc1Cc1c(F)cccc1F`, the half-inhibitory concentration (IC50) was under 0.125 µM.

`COC1=CC(c2ccc[nH]2)=N/C1=C\c1[nH]c(Cc2cccc(F)c2)cc1Cc1cccc(F)c1`: the IC50 was under 0.125 µM.

In the case of `CCCCCCc1cc(Cc2ccc(Br)cc2)c(/C=C2\N=C(c3ccc[nH]3)C=C2OC)[nH]1`, the half-maximal inhibitory concentration (IC50) is under 0.125 µM.

`CCCCCCCCc1cc(CCCCCC)[nH]c1/C=C1\N=C(c2ccc[nH]2)C=C1OC` had an IC50 of under 0.125 µM.

`CCCCCCCCCCc1cc[nH]c1/C=C1\N=C(c2ccc[nH]2)C=C1OC` came in with a half-maximal inhibitory concentration (IC50) of under 0.125 µM.

As for `COC1=CC(c2cc3ccccc3[nH]2)=N/C1=C\c1[nH]c(C)cc1C` [OBATOCLAX], the 50% inhibitory concentration (IC50) was under 0.125 µM.

In turn, `COC1=CC(c2ccc[nH]2)=N/C1=C\c1[nH]ccc1Cc1ccc(Br)cc1` showed a half-maximal inhibitory concentration (IC50) of under 0.125 µM.

`CCCCCCc1cc(CCCCCC)c(/C=C2\N=C(c3ccc[nH]3)C=C2OC)[nH]1` displayed an IC50 of under 0.125 µM.

`COC1=CC(c2ccccc2)=N/C1=C\c1[nH]c(C)cc1C` yielded an IC50 of 7.95 µM.

`COC1=CC(c2ccc[nH]2)=N/C1=C\c1[nH]ccc1Cc1ccccc1` returned an IC50 of under 0.125 µM.

For `CCc1cc(Cc2ccc(Cl)cc2)c(/C=C2\N=C(c3ccc[nH]3)C=C2OC)[nH]1`, the half-inhibitory concentration (IC50) is under 0.125 µM.

`CCCCCCc1cc(Cc2ccc(F)cc2)c(/C=C2\N=C(c3ccc[nH]3)C=C2OC)[nH]1` gave a 50% inhibitory concentration (IC50) of 1.46 µM.

`COC1=CC(c2ccc[nH]2)=N/C1=C\c1[nH]c(Cc2ccc(F)cc2)cc1Cc1ccc(Cl)cc1` gave an IC50 of under 0.125 µM.

`CCN(CC)CCCC(C)Nc1ccnc2cc(Cl)ccc12` (centres undefined) [CHLOROQUINE] gave an IC50 of 16 µM.
